Experimental data as given in ChEMBL document CHEMBL2203193, “Synthesis of novel mono and bis-indole conduritol derivatives and their α/β-glycosidase inhibitory effects” (Bioorg Med Chem Lett, 2012).
pIC50: −log10 of the molar value.

Key:
[1] = Inhibition of almond beta-glucosidase using 4-nitrophenyl beta-D-glucopyranoside as substrate after 30 mins by spectrophotometric analysis; design: species or system Prunus dulcis
Procedure, shortened: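 Reaction held 1 mM 4-nitrophenyl β-D-glucopyranoside in phosphate buffer pH 6.8 with inhibitor, preincubated at 37 °C for 5 min. Enzyme (EC 3.2.1.21, 0.075 unit) was then added, followed by 30 min at 37 °C. Na₂CO₃ (100 mM) stop, then absorbance at 400 nm. Inhibitor at 10, 20, 30, 50, 70, 80, 90 and 100, triplicates. Control without inhibitor set to 100%; IC50 from activity% vs log[inhibitor].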

[2] = Inhibition of Bacillus stearothermophilus alpha-glucosidase using 4-nitrophenyl alpha-D-glucopyranoside as substrate after 30 mins by spectrophotometric analysis; design: species or system Geobacillus stearothermophilus
Procedure, shortened: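 Inhibitor in phosphate buffer pH 6.8 with 1 mM 4-nitrophenyl α-D-glucopyranoside was preincubated 5 min at 37 °C. Then 0.075 unit enzyme was added and the mix held 30 min at 37 °C. Stopped with 100 mM Na₂CO₃; liberated p-nitrophenol read at 400 nm. Inhibitor levels were 1, 3, 10, 15 and 25, each in triplicate. IC50 came from an activity% vs log[inhibitor] plot, with no-inhibitor control taken as 100%.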

SMILES | pIC50 [1] | pIC50 [2]
O[C@H]1[C@H](O)[C@@H](N2CCc3ccccc32)C=C[C@@H]1N1CCc2ccccc21 | 4.17 | 4.74
CC(=O)O[C@@H]1[C@@H](O)[C@H](OC(C)=O)C=C[C@H]1N1CCc2ccccc21 | 4.61 | 4.91
C[C@H]1O[C@H](O[C@H]2[C@H](O)[C@@H](O)[C@@H](O[C@H]3[C@H](O)[C@@H](O)C(O)O[C@@H]3CO)O[C@@H]2CO)[C@H](O)[C@@H](O)[C@@H]1N[C@H]1C=C(CO)[C@@H](O)[C@H](O)[C@H]1O (stereo not given in full) [ACARBOSE] | 3.99 | 5.03

Now from value to compound:

pIC50 [1] | pIC50 [2] | SMILES
4.28 | 4.71 | CC(=O)O[C@H]1[C@H](OC(C)=O)[C@@H](n2ccc3ccccc32)C=C[C@@H]1n1ccc2ccccc21
4.64 | 4.94 | CC(=O)O[C@@H]1[C@@H](O)[C@H](OC(C)=O)C=C[C@H]1n1ccc2ccccc21
